Data from ChEMBL document CHEMBL2440059, “Antiproliferative, antiandrogenic and cytotoxic effects of novel caffeic acid derivatives in LNCaP human androgen-dependent prostate cancer cells” (Bioorg Med Chem, 2013).
The source made the active and inactive calls. The calls are words filed in the database; no cut-off is given here.

What was measured:
[1] = test system: Radical scavenging activity; assay: Antioxidant activity assessed as DPPH radical scavenging activity after 30 mins by spectrophotometry; assay type: functional
In short: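 Ethanolic DPPH ([…], stock) was mixed 1:1 with increasing concentrations of compound in ethanol and held in the dark 30 min at room temperature. Absorbance was read at 520 nm, with control OD accepted within 0.350–0.360. Activity was taken as % inhibition of absorbance and IC50 came from a variable-slope sigmoidal fit. Triplicates, two independent experiments.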

LNCaP [2] = assay: Reduction of androgen receptor protein expression in human LNCAP cell cytoplasm at > 10 uM after 24 hrs by chemoluminescence assay in presence of DHT; assay type: functional, cell-based
In short: (§1)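 Near-confluent LNCaP cells were switched to steroid-free medium for 24 h, then exposed 24 h to compounds with or without 10 nM DHT. Nuclear and cytoplasmic fractions were extracted and assayed by BCA. Protein (40 μg) was run on SDS-PAGE, blotted to PVDF, and probed overnight at 4 °C with anti-AR, then with an HRP anti-rabbit secondary. Duplicates, three experiments.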

LNCaP [3] = assay: Induction of androgen receptor protein expression in human LNCAP cell nucleus at 1 to 30 uM after 24 hrs by chemoluminescence assay in presence of DHT relative to control; assay type: functional; in short: as §1
LNCaP [4] = assay: Antiandrogenic activity in human LNCAP cells assessed as reduction in DHT-stimulated PSA release after 24 hrs by ELISA
LNCaP [5] = assay: Induction of androgen receptor protein expression in human LNCAP cell nucleus at 1 to 30 uM after 24 hrs by chemoluminescence assay in presence of DHT relative to cytoplasm; assay type: functional; in short: as §1
LNCaP [6] = assay: Induction of androgen receptor protein expression in human LNCAP cell nucleus at > 10 uM after 24 hrs by chemoluminescence assay in presence of DHT; assay type: functional, cell-based; in short: as §1
LNCaP [7] = assay: Antiproliferative activity against human LNCAP cells at 0.3 uM after 72 hrs in presence of DHT; assay type: functional, cell-based
In short: (§2)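 LNCaP cells (fewer than 18 passages) were seeded at 25 × 10³ cells/well on electrode-microarray plates in phenol red-free medium with 10% stripped FBS. After 24 h they were exposed to compounds with or without 0.1 nM DHT, in 0.2% final DMSO. Proliferation was tracked as impedance in real time over 72 h. Duplicates, three experiments; doubling time was derived from the growth rate.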

LNCaP [8] = assay: Antiproliferative activity against human LNCAP cells at 10 uM after 72 hrs in presence of DHT; assay type: functional, cell-based; in short: as §2
LNCaP [9] = assay: Antiproliferative activity against human LNCAP cells after 72 hrs in presence of DHT; assay type: functional, cell-based; in short: as §2
LNCaP [10] = assay: Cytotoxicity against human LNCAP cells assessed as reduction in cell viability after 24 hrs by WST-1 assay
LNCaP [11] = assay: Cytotoxicity against human LNCAP cells assessed as reduction in cell viability at 100 uM after 24 hrs by WST-1 assay; assay type: functional
In short: (§3)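 LNCaP cells were acclimatised 24 h in complete medium, after which the medium was refreshed. Compounds were added from DMSO (0.1% final, 0.1% DMSO controls) over 0.1–100 μM for a 24 h exposure. Quadruplicate wells, three experiments. IC50 came from a variable-slope sigmoidal concentration–response fit.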

LNCaP [12] = assay: Antiproliferative activity against human LNCAP cells at 1 to 10 uM after 72 hrs in presence of DHT; assay type: functional, cell-based; in short: as §2
LNCaP [13] = assay: Cytotoxicity against human LNCAP cells at 1 uM after 24 hrs by WST-1 assay; assay type: functional, cell-based; in short: as §3
PC-3 = assay: Antiproliferative activity against human PC3 cells after 72 hrs by trypan blue assay; assay type: cell-based; details: PC-3, 72 h

SMILES | IC50 [1] [µM] | Activity (LNCaP [9]) | IC50 (LNCaP [10]) [µM] | inhibition at 100 µM (LNCaP [11]) [%] | further results
O=C(/C=C/c1ccc(O)c(O)c1)OCCC1CCCCC1 | 15.1 | Dose-dependent effect | 6.8 | > 95 | Activity (LNCaP [2]): Active; fold change (FC) (LNCaP [3]): 5; IC50 (LNCaP [4]): 2 µM; fold change (FC) (LNCaP [5]): 5; Activity (LNCaP [6]): Active; Activity (LNCaP [7]): Active; Activity (LNCaP [8]): Active
O=C(/C=C/c1ccc(O)c(O)c1)OCCc1cccc2ccccc12 | 13.2 | Dose-dependent effect | 9.3 | > 80 | Activity (LNCaP [8]): Active
O=C(/C=C/c1ccc(O)c(O)c1)NCCc1ccccc1 [CAFFEIC ACID PHENETHYL AMIDE] | 13.8 | Dose-dependent effect | > 100 |  | 
O=C(/C=C/c1ccc(O)c(O)c1)Oc1ccccc1 | 12.5 | Dose-dependent effect | 65.9 |  | 
O=C(/C=C/c1ccc(O)c(O)c1)OCC(c1ccccc1)c1ccccc1 | 18.5 | Dose-dependent effect | 20.8 | > 80 | Activity (LNCaP [8]): Active
O=C(/C=C/c1ccc(O)c(O)c1)OCCCc1ccccc1 | 11.9 | Dose-dependent effect | 26.6 | > 80 | 
CC(C)CCOC(=O)/C=C/c1ccc(O)c(O)c1 | 23.8 |  | 45.4 |  | 
O=C(O)/C=C/c1ccc(O)c(O)c1 [CAFFEIC ACID] | 15.3 |  | > 100 |  | Activity (LNCaP [13]): inactive
Cc1ccc(CCOC(=O)/C=C/c2ccc(O)c(O)c2)cc1 | 11.3 | Dose-dependent effect | 14 | > 80 | 
O=C(/C=C/c1ccc(O)c(O)c1)OCc1ccccc1 [BENZYL CAFFEATE] | 15.3 | Dose-dependent effect | 45.6 |  | 
O=C(/C=C/c1ccc(O)c(O)c1)OCCc1ccc(F)cc1 | 12.8 | Dose-dependent effect | 20.8 | > 80 | 
COc1ccc(CCOC(=O)/C=C/c2ccc(O)c(O)c2)cc1 | 17.4 |  | 47.3 |  | Activity (LNCaP [12]): inactive

The remaining compounds from weak to strong by IC50 [1], led by results:

IC50 [1] [µM] | SMILES | Activity (LNCaP [9]) | IC50 (LNCaP [10]) [µM] | inhibition at 100 µM (LNCaP [11]) [%] | further results
21.3 | COC(=O)/C=C/c1ccc(O)c(O)c1 [METHYLCAFFEATE] |  | > 100 |  | Activity (LNCaP [12]): inactive
16.5 | O=C(/C=C/c1ccc(O)c(O)c1)OCCc1ccccc1 [CAFFEIC ACID PHENETHYL ESTER] | Dose-dependent effect | 33.7 |  | IC50 (PC-3): 51.4 µM; Activity (LNCaP [2]): Active; fold change (FC) (LNCaP [3]): 5; IC50 (LNCaP [4]): 6.2 µM; fold change (FC) (LNCaP [5]): 5; Activity (LNCaP [6]): Active; Activity (LNCaP [7]): Active
14.2 | CCCOC(=O)/C=C/c1ccc(O)c(O)c1 | Dose-dependent effect | 60.7 |  | 
13.3 | CCOC(=O)/C=C/c1ccc(O)c(O)c1 [ETHYL CAFFEATE] |  | > 100 |  | Activity (LNCaP [12]): inactive
13 | CC(C)OC(=O)/C=C/c1ccc(O)c(O)c1 |  | 51.9 |  | 
12.6 | CCCCOC(=O)/C=C/c1ccc(O)c(O)c1 [BUTYL CAFFEATE] |  | 45.4 |  | 
9.5 | C=C(C)CCOC(=O)/C=C/c1ccc(O)c(O)c1 |  | 20.6 | > 80 | Activity (LNCaP [12]): inactive
